In one series the test system is HepG2. The experiment in a line: Cytotoxicity against human HepG2 cells assessed as reduction in cell viability after 48 hrs by CellTiter 96 aqueous one solution assay. Type of series: cell-based. The following applies: HepG2, 48 h.
For another series, the system named is A-431. Kind of series: Cytotoxicity against human A431 cells assessed as reduction in cell viability after 48 hrs by CellTiter 96 aqueous one solution assay. The settings on record: A-431, 48 h. It counts as cell-based.
Series [1] deals with Mycobacterium kansasii. Kind of series: Antimycobacterial activity against Mycobacterium kansasii CNCTC My 235/80 after 21 days. It counts as functional. The settings on record: CNCTC My 235/80, 504 h. The method in brief: (§1)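 Microdilution in Šula's semisynthetic medium; compounds in DMSO at 32–0.03 µM. Inoculum from 1.0 McFarland suspension diluted 10-4. […] Isoniazid and rifampicin as reference drugs.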

The subject of a further series is Staphylococcus aureus. The experiment in a line: Antibacterial activity against Staphylococcus aureus subsp. aureus ATCC 29213 CCM 4223 measured after 24 to 48 hrs by alamar blue dye based broth microdilution assay. Type of series: functional, organism-based. Background: Alamar Blue is a resazurin reagent that responds to reducing activity.
Series [2] in a line: Cytotoxicity against human A431 cells assessed as cell viability at 30 uM after 48 hrs by CellTiter 96 aqueous one solution assay relative to control. Type of series: cell-based, A-431. The following applies: read-out: Activity. In outline:
(§2)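 HepG2 (DMEM, 10% FBS, 1 mM pyruvate) or A431 (DMEM, 10% FBS) seeded 10,000 cells/well, 24 h at 37 °C, 5% CO2, then 30 µM compound for 48 h. MTS reagent 60 min, absorbance 490 nm, background subtracted; 0.1% DMSO vehicle = 100%, 10% SDS = 0% viability.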

Series [3] concerns Mycobacterium tuberculosis. Kind of series: Antimycobacterial activity against Mycobacterium tuberculosis H37Rv CNCTC My 331/88 after 14 days. Type of series: functional. The settings on record: H37Rv CNCTC My 331/88, 336 h. In outline:
(§3)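 M. tuberculosis strains (H37Rv and clinical MDR/XDR isolates) tested by microdilution in Šula's semisynthetic medium. Compounds were dissolved in DMSO and tested at 32 to 0.03 µM in twofold steps. Inoculum was a 1.0 McFarland suspension diluted 10-3. Plates were incubated at 37 °C and read at 14 and 21 days.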

Series [4] concerns Mycobacterium kansasii. Kind of series: Antimycobacterial activity against Mycobacterium kansasii 6509/96 after 7 days. It counts as functional. The settings on record: 6509/96, 168 h. The method in brief:
as §1

Series [5] relates to Mycobacterium avium. The experiment in a line: Antimycobacterial activity against Mycobacterium avium CNCTC My 330/88 after 21 days. It counts as functional. The following applies: CNCTC My 330/88, 504 h. In outline:
(§4)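 M. avium was tested by microdilution in Šula's semisynthetic medium, with compounds dissolved in DMSO and serially diluted from 1000 down to 1. Inoculum was a 1.0 McFarland suspension diluted 10-5. Plates were incubated at 37 °C and read at 14 and 21 days. […] Isoniazid and rifampicin served as standards.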

The test system of series [6] is Mycobacterium kansasii. Kind of series: Antimycobacterial activity against Mycobacterium kansasii CNCTC My 235/80 after 7 days. The settings on record: CNCTC My 235/80, 168 h. Type of series: functional. In outline: as §1
The test system of series [7] is Mycobacterium avium. Kind of series: Antimycobacterial activity against Mycobacterium avium CNCTC My 330/88 after 14 days. Type of series: functional. The following applies: CNCTC My 330/88, 336 h. In outline:
as §4

Series [8] is described as follows: Cytotoxicity against human HepG2 cells assessed as cell viability at 30 uM after 48 hrs by CellTiter 96 aqueous one solution assay relative to control. Type of series: cell-based. The following applies: read-out: Activity. The method in brief: as §2
Series [9] deals with Mycobacterium kansasii. Kind of series: Antimycobacterial activity against Mycobacterium kansasii CNCTC My 235/80 after 14 days. Type of series: functional. The following applies: CNCTC My 235/80, 336 h. The method in brief: as §1
Series [10] has as its system Mycobacterium kansasii. Kind of series: Antimycobacterial activity against Mycobacterium kansasii 6509/96 after 14 days. The settings on record: 6509/96, 336 h. It counts as functional. In outline:
as §1

Another series concerns Candida albicans. The experiment in a line: Antifungal activity against Candida albicans ATCC 24433 CCM 8320 measured after 24 to 48 hrs by alamar blue dye based broth microdilution assay. It counts as functional, organism-based.
The subject of series [11] is Mycobacterium tuberculosis. The experiment in a line: Antimycobacterial activity against Mycobacterium tuberculosis H37Rv CNCTC My 331/88 after 21 days. It counts as functional. The following applies: H37Rv CNCTC My 331/88, 504 h. In outline:
as §3

Series [12] relates to Mycobacterium kansasii. The experiment in a line: Antimycobacterial activity against Mycobacterium kansasii 6509/96 after 21 days. Type of series: functional. The following applies: 6509/96, 504 h. In outline: as §1
Series [13] in a line: Genotoxicity in Salmonella typhimurium TA100 at 30 uM in absence of rat liver S9 fraction by Ames test. It counts as toxicity. The settings on record: salmonella enterica subsp. enterica serovar typhimurium, s9, 30 µM. Background: The Ames test detects mutagens through reverse mutation in bacteria.
The subject of series [14] is Mycobacterium tuberculosis. Kind of series: Antitubercular activity against Mycobacterium tuberculosis H37Rv. It counts as functional.

In brackets after ≈: the same amount, converted by molar mass. Activity calls are given as the source filed them. No cut-off for these calls is given here.

The record followed here is ChEMBL document CHEMBL4373711, “Development of 3,5-Dinitrophenyl-Containing 1,2,4-Triazoles and Their Trifluoromethyl Analogues as Highly Efficient Antitubercular Agents Inhibiting Decaprenylphosphoryl-β-d-ribofuranose 2'-Oxidase” (J Med Chem, 2019).

For orientation: IC50 means the concentration that inhibits the measured activity by half. For orientation: MIC99 means an inhibitory concentration at the 99% level, which refers to growth in some studies and to a panel of isolates in others. Low values mean greater potency, high ones weaker potency. For `CSc1nnc(-c2cc([N+](=O)[O-])cc([N+](=O)[O-])c2)n1Cc1ccccc1`, the IC50 in the series with HepG2 and in the series with A-431 was above 30 µM in each case. Also, the MIC99 came to 4 µM (≈ 1.49 µg/mL) with Mycobacterium kansasii [1]; 0.5 µM (≈ 0.186 µg/mL) in [3]; 4 µM (≈ 1.49 µg/mL) in the series with Mycobacterium kansasii [4]; 500 µM (≈ 186 µg/mL) with Mycobacterium avium [5]; 2 µM (≈ 0.743 µg/mL) against Mycobacterium kansasii [6]; 500 µM (≈ 186 µg/mL) against Mycobacterium avium [7]. Besides, the MIC99 against Mycobacterium kansasii [9] was 4 µM (≈ 1.49 µg/mL); with Mycobacterium kansasii [10] it was 8 µM (≈ 2.97 µg/mL); in [11] it was 1 µM (≈ 0.371 µg/mL); against Mycobacterium kansasii [12] it was 8 µM (≈ 2.97 µg/mL). Further, the result in the series on Staphylococcus aureus and with Candida albicans was Active. Moreover, the viability at 48 h, 30 µM is 83% in [2] and 93% in series [8].
For `[N-]=[N+]=[N-].[Na+]` [SODIUM AZIDE], the Activity result in series [13] is given as “Toxic”.
In general, MIC refers to the least concentration at which growth counts as inhibited. A higher MIC goes with weaker potency. For the compound `C[C@]1(COc2ccc(N3CCC(Oc4ccc(OC(F)(F)F)cc4)CC3)cc2)Cn2cc([N+](=O)[O-])nc2O1`, the MIC in [14] is 0.023 µM (≈ 0.0123 µg/mL).
With `O=c1nc(N2CCN(CC3CCCCC3)CC2)sc2c([N+](=O)[O-])cc(C(F)(F)F)cc12` [MACOZINONE], the minimal inhibitory concentration (MIC) in series [14] amounted to 0.0004 µM (≈ 0.000183 µg/mL).
